Screens deposited in PubChem BioAssay by several laboratories.
HNF4A DNA FP – change in binding of human HNF4 alpha to DNA; P41235; HNF4a-FITC DNA binding, fluorescence polarization, 1 h; activity change, % at 10 µM; 0.3% of 360,000 active; in the data active = activity change above about 30%, passing the limit was not always enough
Rpn11 inh – blocks the human proteasome subunit Rpn11; O00487; human 26S proteasome, Ub4-pepOG fluorescence polarization; 20S core pre-blocked with epoxomicin; inhibition, % at 20 µM; 0.59% of 360,000 active; AID 588493;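 active = inhibition at 20 µM, scaled to each plate's controls, above about 33%, limit read from the data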
Neddyl block – cullin neddylation inhibition | TR-FRET cullin neddylation, biochemical | P61081+Q13564 | inhibition, % at 25 µM | 0.58% of 360,000 active; in the data active = inhibition above about 36%
TPT1 inhibitor – C. albicans TPT1 enzyme inhibition | recombinant caTPT1, FP RNA substrate dephosphorylation | inhibition, % at 5 µM | 0.81% of 300,000 active | AID 1962;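 active = inhibition above the mean of all tested compounds plus 3 SD, set per screening campaign, cut at about 24% in these data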;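 note: plate controls were DMSO alone for no effect and ferristatin control at 100 nM for full effect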
CSN deneddyl inh – CSN deneddylation inhibition; inhibition, % at 12.5 µM; Q92905; 0.38% of 360,000 active; Purified CSN, SCF-Nedd8-OG deneddylation, fluorescence polarization;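 active = pattern-corrected inhibition above about 35%, with an unprinted fluorescence ratio check between 0.5 and 1.5, limit read from the data, passing the limit was not always enough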;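 note: 0% = enzyme with substrate and 100% = substrate without enzyme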
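Assay system: purified human Csn5 enzyme expressed in HEK293T cells; Input: 0.24 nM Csn5 enzyme, final concentration; Reagent: 10 nM SCFSkp2-Nedd8OG; Compound dosing: 12.5 µM single point; Times: reaction 90 min, room temperature; Technique: fluorescence polarization readout.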
Rin1-Abl PPI inh – blocks binding of human Rin1 to Abl. TR-FRET Rin1/Abl binding, biochemical. 0.4% of 360,000 active. inhibition, % at 7.35 µM. P00519+Q13671; in the data active = inhibition above about 5%, passing the limit was not always enough
Rin1 Abl conf – confirmation of inhibitors of human Rin1-Abl interaction; shares compounds with Rin1-Abl PPI inh; TR-FRET Rin1-Abl binding, purified proteins; inhibition, % at 7.35 µM; 49% of 1,300 active; AID 602124
GFP quencher – quenches GFP fluorescence, counter-screen for Rin1-Abl inhibitors; 8.5% of 1,300 active; inhibition, % at 6.75 µM; shares compounds with Rin1-Abl PPI inh; inhibitors/quenchers counterscreen; AID 602125;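 note: ABL1-eGFP fusion protein alone without its partner RIN1-SBP; 0% = protein with vehicle and 100% = wells lacking protein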
Numbers without * were called inactive; nt = no result shown. Shown are actives, neighbours in structure and some others; about 2.4% of the full set was active somewhere. Cut-off read from the data, not from the text of the source, unless noted: active = inhibition above about 6.5%; inactive = the rest.

SMILES | HNF4A DNA FP | Rpn11 inh | Neddyl block | TPT1 inhibitor | CSN deneddyl inh | Rin1-Abl PPI inh | Rin1 Abl conf | GFP quencher
O=C(Nc1cccc2nsnc12)C1CC(=O)N(c2ccccc2)C1 (stereo not drawn) | 6 | 1 | 25 | 3 | 6 | 10* | -5 | -1
O=C(COC(=O)CC1CC2CCC1C2)Nc1ccccc1[N+](=O)[O-] (stereo not drawn) | -3 | -6 | -20 | nt | -3 | -4 | nt | nt
CN(C)CCNc1ncnc2c1sc1nc(N3CCCC3)c3c(c12)CC(C)(C)OC3 | 4 | 5 | 24 | 0 | 0 | 7.2* | 10* | -1
O=C(N/N=C/c1ccc([N+](=O)[O-])o1)c1cc2ccccc2o1 | -4 | 0 | -18 | 1 | 16 | -2 | nt | nt
Cc1ccc(NC(=O)CCC(=O)NNC(=O)COc2ccc([N+](=O)[O-])cc2)c(C)c1 | 1 | 2 | -17 | nt | 0 | -5 | nt | nt
OCC1(CCOc2ccccc2)CCN(Cc2ccncc2)CC1 | -1 | -1 | -6 | -4 | 1 | 12* | 12* | -2
CNc1ncnc2c1ncn2[C@H]1CN(Cc2ccc(-c3ccccc3)cc2)C[C@@H](CO)O1 | -5 | -4 | 9 | nt | -3 | 9.7* | 13* | -2
CCOC(=O)C(NC(=O)C1CCCN1C(=O)OCc1ccccc1)C(=O)OCC (stereo not drawn) | -2 | -3 | 1 | -2 | -5 | 0 | nt | nt
COc1ccc(C(=O)NNC(=S)NC(=O)c2ccco2)cc1 | -3 | 5 | -14 | -1 | 1 | -1 | nt | nt
CC1CCCN(C(=O)CN2C(=O)NC(C)(c3ccc4ccccc4c3)C2=O)C1 (stereo not drawn) | 5 | 7 | -1 | nt | 2 | 1 | nt | nt
Cc1ccccc1C(=O)NC1CCN(Cc2ccccc2)CC1 | 3 | 6 | 0 | -1 | 4 | 0 | nt | nt
O=C(N/N=C/c1ccc([N+](=O)[O-])cc1)c1cccnc1 | -1 | 2 | -19 | -1 | -5 | -4 | nt | nt
CNC(=O)c1oc(-c2ccc(Cl)cc2)nc1C | 3 | 1 | 4 | 1 | -7 | 13* | -3 | 0
C=CCN(CC=C)C(=S)NC(=O)Cc1cccc2ccccc12 | -2 | -8 | -6 | 0 | -4 | 10* | -2 | -1
O=c1cc(CO)oc(CN2CCCC2)c1O | 2 | -9 | -5 | -4 | -2 | 27* | 3 | 0
CCCC(=O)N1CCCC1(C)C(=O)NCc1ccc(SC)cc1 (stereo not drawn) | 5 | 1 | 4 | nt | -2 | -2 | nt | nt
Cc1cc(C(=O)Nc2c[nH]c(=O)[nH]c2=O)ccc1[N+](=O)[O-] | 0 | -8 | -21 | -2 | -2 | 10* | -1 | -1
COCCN1CCN(C(=O)C2CCC(=O)N(CCc3ccccc3)C2)CC1 (stereo not drawn) | 1 | -10 | 5 | -2 | 3 | 1 | nt | nt
CC(C)NC(=O)CC1C(=O)NCCN1CC(c1ccccc1)c1ccccc1 (stereo not drawn) | 2 | -2 | 0 | -2 | -5 | 8.7* | 1 | -1
CCOc1ccc2c(c1)OC(c1ccc(OC)cc1)(C(F)(F)F)NC2=O (stereo not drawn) | 2 | -1 | 1 | 2 | 1 | 7.1* | -1 | 0
CN(CC(=O)Nc1ccc(C#N)cc1)Cc1ccc(Cl)c(Cl)c1 | 4 | 6 | 0 | 1 | 3 | 6.1* | 0 | -1
Cc1ccc(-c2nc(C=Nc3ccc(O)cc3)c(O)o2)cc1 | 5 | -6 | -9 | nt | 1 | -2 | nt | nt
O=C(COc1ccc(Cl)cc1)NC1=NN(c2ccccc2)C(=O)C1 | 2 | 0 | 18 | 0 | 5 | 2 | nt | nt
CCOC(=O)c1cnc(-n2nc(C)cc2C)nc1NCc1ccccc1 | 3 | -8 | 19 | 4 | 6 | -2 | nt | nt
COc1ccc(CNC(=O)c2cccc3c(-c4cnn(C)c4)coc23)cc1OC | -1 | -8 | 11 | nt | 2 | 12* | -2 | 0
CC(C)N(CC(N)=O)C(=O)c1sc2cc(F)ccc2c1Cl | -2 | -1 | -1 | -2 | -2 | 7.0* | 0 | 1
Cc1nnc(NC(=O)CSc2nccn2Cc2ccc(F)cc2)s1 | 2 | -5 | 9 | 2 | 2 | -4 | nt | nt
